Assays:
Assay type in all cases: functional
HOP-92 = experiment: Cytotoxicity against human HOP92 cells assessed as growth inhibition at 10 uM after 48 hrs by sulphorhodamine B assay; details: HOP-92, 48 h, read-out: GI
Summary of the method: (§1)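 NCI-60 one-dose screen per the NCI Drug Evaluation Branch protocol. Cells given a single 10 µM concentration with 48 h continuous exposure. Growth estimated by sulphorhodamine B protein assay. Result expressed as percentage growth inhibition relative to untreated growth.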

NCI-H23 = experiment: Cytotoxicity against human NCI-H23 cells assessed as growth inhibition at 10 uM after 48 hrs by sulphorhodamine B assay; details: NCI-H23, 48 h, read-out: GI; summary of the method: as §1
[1] = Cytotoxicity against human EKVX cells assessed as growth inhibition at 10 uM after 48 hrs by sulphorhodamine B assay; details: read-out: GI; summary of the method: as §1
A549 = experiment: Cytotoxicity against human A549 cells assessed as growth inhibition at 10 uM after 48 hrs by sulphorhodamine B assay; details: A549, 48 h, read-out: GI; summary of the method: as §1
NCI/ADR-RES = experiment: Cytotoxicity against human NCI/ADR-RES cells assessed as growth inhibition at 10 uM after 48 hrs by sulphorhodamine B assay; details: read-out: GI; summary of the method: as §1
SNB-75 = experiment: Cytotoxicity against human SNB75 cells assessed as growth inhibition at 10 uM after 48 hrs by sulphorhodamine B assay; details: SNB-75, 48 h, read-out: GI; summary of the method: as §1
U-251 = experiment: Cytotoxicity against human U251 cells assessed as growth inhibition at 10 uM after 48 hrs by sulphorhodamine B assay; details: U-251, 48 h, read-out: GI; summary of the method: as §1
SNB-19 = experiment: Cytotoxicity against human SNB19 cells assessed as growth inhibition at 10 uM after 48 hrs by sulphorhodamine B assay; details: SNB-19, 48 h, read-out: GI; summary of the method: as §1
SF-295 = experiment: Cytotoxicity against human SF295 cells assessed as growth inhibition at 10 uM after 48 hrs by sulphorhodamine B assay; details: SF-295, 48 h, read-out: GI; summary of the method: as §1
DU-145 = experiment: Cytotoxicity against human DU145 cells assessed as growth inhibition at 10 uM after 48 hrs by sulphorhodamine B assay; details: DU-145, 48 h, read-out: GI; summary of the method: as §1
SF-268 = experiment: Cytotoxicity against human SF268 cells assessed as growth inhibition at 10 uM after 48 hrs by sulphorhodamine B assay; details: SF-268, 48 h, read-out: GI; summary of the method: as §1
PC-3 = experiment: Cytotoxicity against human PC3 cells assessed as growth inhibition at 10 uM after 48 hrs by sulphorhodamine B assay; details: PC-3, 48 h, read-out: GI; summary of the method: as §1
UACC-62 = experiment: Cytotoxicity against human UACC62 cells assessed as growth inhibition at 10 uM after 48 hrs by sulphorhodamine B assay; details: UACC-62, 48 h, read-out: GI; summary of the method: as §1
SK-MEL-2 = experiment: Cytotoxicity against human SK-MEL-2 cells assessed as growth inhibition at 10 uM after 48 hrs by sulphorhodamine B assay; details: SK-MEL-2, 48 h, read-out: GI; summary of the method: as §1
SK-MEL-5 = experiment: Cytotoxicity against human SK-MEL-5 cells assessed as growth inhibition at 10 uM after 48 hrs by sulphorhodamine B assay; details: SK-MEL-5, 48 h, read-out: GI; summary of the method: as §1
M14 = experiment: Cytotoxicity against human M14 cells assessed as growth inhibition at 10 uM after 48 hrs by sulphorhodamine B assay; details: M14, 48 h, read-out: GI; summary of the method: as §1
LOX IMVI = experiment: Cytotoxicity against human LOXIMVI cells assessed as growth inhibition at 10 uM after 48 hrs by sulphorhodamine B assay; details: read-out: GI; summary of the method: as §1
UO-31 = experiment: Cytotoxicity against human UO31 cells assessed as growth inhibition at 10 uM after 48 hrs by sulphorhodamine B assay; details: UO-31, 48 h, read-out: GI; summary of the method: as §1
CAKI-1 = experiment: Cytotoxicity against human Caki1 cells assessed as growth inhibition at 10 uM after 48 hrs by sulphorhodamine B assay; details: CAKI-1, 48 h, read-out: GI; summary of the method: as §1
RXF 393 = experiment: Cytotoxicity against human RXF393 cells assessed as growth inhibition at 10 uM after 48 hrs by sulphorhodamine B assay; details: RXF 393, 48 h, read-out: GI; summary of the method: as §1
ACHN = experiment: Cytotoxicity against human ACHN cells assessed as growth inhibition at 10 uM after 48 hrs by sulphorhodamine B assay; details: read-out: GI; summary of the method: as §1
SR = experiment: Cytotoxicity against human SR cells assessed as growth inhibition at 10 uM after 48 hrs by sulphorhodamine B assay; details: read-out: GI; summary of the method: as §1
A498 = experiment: Cytotoxicity against human A498 cells assessed as growth inhibition at 10 uM after 48 hrs by sulphorhodamine B assay; details: A498, 48 h, read-out: GI; summary of the method: as §1
RPMI-8226 = experiment: Cytotoxicity against human RPMI8226 cells assessed as growth inhibition at 10 uM after 48 hrs by sulphorhodamine B assay; details: RPMI-8226, 48 h, read-out: GI; summary of the method: as §1
MOLT-4 = experiment: Cytotoxicity against human MOLT4 cells assessed as growth inhibition at 10 uM after 48 hrs by sulphorhodamine B assay; details: MOLT-4, 48 h, read-out: GI; summary of the method: as §1
K562 = experiment: Cytotoxicity against human K562 cells assessed as growth inhibition at 10 uM after 48 hrs by sulphorhodamine B assay; details: K562, 48 h, read-out: GI; summary of the method: as §1
HL-60(TB) = experiment: Cytotoxicity against human HL-60(TB) cells assessed as growth inhibition at 10 uM after 48 hrs by sulphorhodamine B assay; details: HL-60, 48 h, read-out: GI
Summary of the method: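 NCI-60 one-dose primary screen run to the Drug Evaluation Branch protocol. Cells are exposed to a single 10 µM concentration for 48 h continuously, and growth is read by SRB protein assay. Data are reported as percent growth of treated cells, expressed as % growth inhibition.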

SK-OV-3 = experiment: Cytotoxicity against human SKOV3 cells assessed as growth inhibition at 10 uM after 48 hrs by sulphorhodamine B assay; details: SK-OV-3, 48 h, read-out: GI; summary of the method: as §1
CCRF-CEM = experiment: Cytotoxicity against human CCRF-CEM cells assessed as growth inhibition at 10 uM after 48 hrs by sulphorhodamine B assay; details: read-out: GI; summary of the method: as §1
OVCAR-5 = experiment: Cytotoxicity against human OVCAR5 cells assessed as growth inhibition at 10 uM after 48 hrs by sulphorhodamine B assay; details: OVCAR-5, 48 h, read-out: GI; summary of the method: as §1
OVCAR-4 = experiment: Cytotoxicity against human OVCAR4 cells assessed as growth inhibition at 10 uM after 48 hrs by sulphorhodamine B assay; details: OVCAR-4, 48 h, read-out: GI; summary of the method: as §1
IGROV-1 = experiment: Cytotoxicity against human IGROV1 cells assessed as growth inhibition at 10 uM after 48 hrs by sulphorhodamine B assay; details: IGROV-1, 48 h, read-out: GI; summary of the method: as §1
T47D = experiment: Cytotoxicity against human T47D cells assessed as growth inhibition at 10 uM after 48 hrs by sulphorhodamine B assay; details: read-out: GI; summary of the method: as §1
Hs-578T = experiment: Cytotoxicity against human Hs578T cells assessed as growth inhibition at 10 uM after 48 hrs by sulphorhodamine B assay; details: read-out: GI; summary of the method: as §1
NCI-H522 = experiment: Cytotoxicity against human NCI-H522 cells assessed as growth inhibition at 10 uM after 48 hrs by sulphorhodamine B assay; details: NCI-H522, 48 h, read-out: GI; summary of the method: as §1
HT-29 = experiment: Cytotoxicity against human HT-29 cells assessed as growth inhibition at 10 uM after 48 hrs by sulphorhodamine B assay; details: HT-29, 48 h, read-out: GI; summary of the method: as §1
MCF7 = experiment: Cytotoxicity against human MCF7 cells assessed as growth inhibition at 10 uM after 48 hrs by sulphorhodamine B assay; details: MCF7, 48 h, read-out: GI; summary of the method: as §1
MDA-MB-435 = experiment: Cytotoxicity against human MDA-MB-435 cells assessed as growth inhibition at 10 uM after 48 hrs by sulphorhodamine B assay; details: MDA-MB-435, 48 h, read-out: GI; summary of the method: as §1
HCT-15 = experiment: Cytotoxicity against human HCT15 cells assessed as growth inhibition at 10 uM after 48 hrs by sulphorhodamine B assay; details: HCT-15, 48 h, read-out: GI; summary of the method: as §1
MDA-MB-468 = experiment: Cytotoxicity against human MDA-MB-468 cells assessed as growth inhibition at 10 uM after 48 hrs by sulphorhodamine B assay; details: MDA-MB-468, 48 h, read-out: GI; summary of the method: as §1
HCT-116 = experiment: Cytotoxicity against human HCT116 cells assessed as growth inhibition at 10 uM after 48 hrs by sulphorhodamine B assay; details: HCT-116, 48 h, read-out: GI; summary of the method: as §1

SMILES: COc1ccc(-c2c(C#N)c(N)nc3c2CCCC3C)cc1 (stereo unspecified)
- inhibition of growth at 10 µM (HOP-92): 20%
- inhibition of growth at 10 µM (NCI-H23): 11%
- inhibition of growth at 10 µM [1]: < 10%
- inhibition of growth at 10 µM (A549): 15.7%
- inhibition of growth at 10 µM (NCI/ADR-RES): 24.1%
- inhibition of growth at 10 µM (SNB-75): 25.3%
- inhibition of growth at 10 µM (U-251): 20%
- inhibition of growth at 10 µM (SNB-19): 11%
- inhibition of growth at 10 µM (SF-295): < 10%
- inhibition of growth at 10 µM (DU-145): < 10%
- inhibition of growth at 10 µM (SF-268): < 10%
- inhibition of growth at 10 µM (PC-3): 16.2%
- inhibition of growth at 10 µM (UACC-62): 20%
- inhibition of growth at 10 µM (SK-MEL-2): < 10%
- inhibition of growth at 10 µM (SK-MEL-5): 14.5%
- inhibition of growth at 10 µM (M14): < 10%
- inhibition of growth at 10 µM (LOX IMVI): 12.3%
- inhibition of growth at 10 µM (UO-31): < 10%
- inhibition of growth at 10 µM (CAKI-1): < 10%
- inhibition of growth at 10 µM (RXF 393): 11.1%
- inhibition of growth at 10 µM (ACHN): < 10%
- inhibition of growth at 10 µM (SR): 36.6%
- inhibition of growth at 10 µM (A498): < 10%
- inhibition of growth at 10 µM (RPMI-8226): 34.1%
- inhibition of growth at 10 µM (MOLT-4): 21.3%
- inhibition of growth at 10 µM (K562): 28.4%
- inhibition of growth at 10 µM (HL-60(TB)): 11.7%
- inhibition of growth at 10 µM (SK-OV-3): < 10%
- inhibition of growth at 10 µM (CCRF-CEM): 16.3%
- inhibition of growth at 10 µM (OVCAR-5): < 10%
- inhibition of growth at 10 µM (OVCAR-4): 17.2%
- inhibition of growth at 10 µM (IGROV-1): < 10%
- inhibition of growth at 10 µM (T47D): 41%
- inhibition of growth at 10 µM (Hs-578T): < 10%
- inhibition of growth at 10 µM (NCI-H522): 14.6%
- inhibition of growth at 10 µM (HT-29): < 10%
- inhibition of growth at 10 µM (MCF7): 10%
- inhibition of growth at 10 µM (MDA-MB-435): < 10%
- inhibition of growth at 10 µM (HCT-15): 25.3%
- inhibition of growth at 10 µM (MDA-MB-468): 15.2%
- inhibition of growth at 10 µM (HCT-116): 15.7%

— ChEMBL document CHEMBL2375313, “Synthesis, in vitro antitumor evaluation and DNA-binding study of novel tetrahydroquinolines and some derived tricyclic and tetracyclic ring systems” (Eur J Med Chem, 2013)
